Test results as given in ChEMBL document CHEMBL4342502, “Synthesis and Antichlamydial Activity of Molecules Based on Dysregulators of Cylindrical Proteases” (J Med Chem, 2020).
Converted amounts (≈) assume the structure as drawn. The source made the active and inactive calls. The rule behind the calls is not given here.

Assays:
[1] = tested on: HaCaT; test: Cytotoxicity against immortal human HaCaT cells assessed as reduction in cell viability at 50 ug/ml after 24 hrs by CCK-8 assay; assay type: cell-based
Procedure, shortened: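 HeLa 229 and HaCaT cells in DMEM with 10% FBS and 1% penicillin/streptomycin, 37 °C, 5% CO2, seeded at 5000 cells/well. Next day treated with 50 μg/mL in triplicate, with matching DMSO controls. After 24 h, CCK-8 added for 2 h; corrected absorbance read at 450 nm.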

[2] = tested on: Chlamydia trachomatis; test: Anti-chlamydial activity against Chlamydia trachomatis Serovar LGV-L2 infected in Hep2 cells assessed as reduction in chlamydial inclusion growth treated at 8 hrs post-infection and 24 hrs later re-infecting fresh Hep2 cells monolayer with infected cells and measured at 24 hrs post re-infection by immunofluorescence staining based microscopy analysis; assay type: functional, organism-based
Procedure, shortened: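 HEp-2 cells grown in DMEM with 2% L-glutamine and 10% FBS at 37 °C. Infected with C. trachomatis L2 at MOI 1, with compound added in triplicate at 8 hpi. At 24 hpi, lysates were collected in sucrose storage medium, frozen at −80 °C and passed as 10-fold dilutions onto fresh HEp-2. After 24 h, stained with goat anti-MOMP then Alexa488 secondary. IFU taken as mean inclusions across 15 fields (20x), corrected for dilution.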

[3] = tested on: Chlamydia trachomatis; test: Anti-chlamydial activity against Chlamydia trachomatis Serovar LGV-L2 infected in Hep2 cells assessed as reduction in chlamydial growth by measuring decrease in inclusion forming units at 5.2 to 50 ug/ml treated at 8 hrs post-infection and 24 hrs later re-infecting fresh Hep2 cells monolayer with infected cells and measured at 24 hrs post re-infection by immunofluorescence staining based microscopy analysis; assay type: functional, organism-based
Procedure, shortened: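 HEp-2 cells in DMEM with 10% FBS, infected with C. trachomatis L2 at MOI 1. Compounds added 8 hpi in triplicate; DMSO stocks at 50 mg/mL. At 24 hpi lysates collected in sucrose storage medium, frozen at −80 °C, and used to infect fresh HEp-2 monolayers in 10-fold dilutions. After 24 h, stained with goat anti-MOMP and Alexa488 secondary. Inclusions counted in 15 fields at 20x; IFU = mean count per field corrected for dilution.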

[4] = tested on: Chlamydia trachomatis; test: Anti-chlamydial activity against Chlamydia trachomatis Serovar LGV-L2 infected in Hep2 cells assessed as reduction in chlamydial inclusion yield at 50 ug/ml treated at 8 hrs post infection and incubated for 16 hrs followed by compound washout and further incubated for 24 hrs by immunofluorescence staining based microscopic assay; assay type: functional, organism-based
Procedure, shortened: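 Medium was then removed, wells washed three times with Hanks' balanced salt solution, and compound-free medium added; incubation continued 24 h. Read-out by IFU re-infection and anti-MOMP immunofluorescence, as in the IFU protocol.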

[5] = tested on: Chlamydia trachomatis; test: Activation of recombinant Chlamydia trachomatis Serovar LGV-L2 C-terminal 6xhis-tagged ClpP1/ClpP2 dimer expressed in Escherichia coli assessed as induction of casein degradation at 0.1 to 1 uM using FITC-labelled casein as substrate pretreated with enzyme for 30 mins followed by substrate addition and measured every 3 mins for 3 hrs in presence of AAA+ chaperone by fluorescence based tecan-plate reader assay

SMILES	Activity [1]	inhibition [2]	IC50 ([2]; Serovar LGV-L2, HEp-2) [µg/mL]	inhibition [3]	inhibition [4]	Activity [5]
CC(C)(C(=O)NCCCc1ccccc1)S(=O)(=O)c1ccc(C(F)(F)F)cc1	Toxic	–	–	–	–	–
CC(C)(C(=O)N1CCN(Cc2ccc(Cl)cc2)CC1)S(=O)(=O)c1ccc(C(F)(F)F)cn1	–	Dose-dependent effect	5.2 (≈ 10.6 µM)	Active	inactive	inactive
